This experiment addresses Asyn fibrils (Homo sapiens, UniProt P37840). The experiment is described as follows: Radioligand competition binding on Asyn fibrils with [3H]1. Put shortly:
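Recombinant human Asyn fibrils at 150 nM incubated with 2 nM [3H]1 and test compound (1–1000 nM) in 30 mM Tris-HCl pH 7.4 with 0.1% BSA for 2 h at 37 °C. Bound ligand separated by vacuum filtration through 1.0 μm glass fiber filters, washed three times with cold buffer, and counted by scintillation after overnight incubation. Triplicates. EC50 from sigmoidal fit; Ki = EC50/(1+[radioligand]/Kd).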

`COc1ccc(/C=C/c2cc(-c3nccs3)on2)cc1` [compound 1, (E)-3-(4-methoxystyryl)-5-(thiazol-2-yl)isoxazole]: the Kd (in general, the equilibrium constant for the complex coming apart) worked out at 0.047 µM.

Source of the values: PMC6736640 (ACS chemical neuroscience, 2018).
